In data set [1] the target is T1, ATP-dependent translocase ABCB1 (Homo sapiens, UniProt P08183). As to the kind of experiment: Inhibition of P-glycoprotein-mediated multidrug resistance in human doxorubicin-resistant K562 cells assessed as maximal increase in nuclear concentration of pirarubicin by spectrofluorimetry relative to sensitive K562 cells. It counts as cell-based. The essentials: (§1)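 Pirarubicin uptake was measured in doxorubicin-resistant K562/DOX cells, which overexpress only Pgp, by continuous spectrofluorometry (excitation 480 nm, emission 590 nm) after incubation. R is the fold increase in nuclear pirarubicin with inhibitor, from 0 (no inhibitor) to 1 (equal to sensitive cells). Rmax is the maximal attainable R. Reported concentrations are those giving R = 0.2 or R = 0.5.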
T1 sequence (P08183 whole entry): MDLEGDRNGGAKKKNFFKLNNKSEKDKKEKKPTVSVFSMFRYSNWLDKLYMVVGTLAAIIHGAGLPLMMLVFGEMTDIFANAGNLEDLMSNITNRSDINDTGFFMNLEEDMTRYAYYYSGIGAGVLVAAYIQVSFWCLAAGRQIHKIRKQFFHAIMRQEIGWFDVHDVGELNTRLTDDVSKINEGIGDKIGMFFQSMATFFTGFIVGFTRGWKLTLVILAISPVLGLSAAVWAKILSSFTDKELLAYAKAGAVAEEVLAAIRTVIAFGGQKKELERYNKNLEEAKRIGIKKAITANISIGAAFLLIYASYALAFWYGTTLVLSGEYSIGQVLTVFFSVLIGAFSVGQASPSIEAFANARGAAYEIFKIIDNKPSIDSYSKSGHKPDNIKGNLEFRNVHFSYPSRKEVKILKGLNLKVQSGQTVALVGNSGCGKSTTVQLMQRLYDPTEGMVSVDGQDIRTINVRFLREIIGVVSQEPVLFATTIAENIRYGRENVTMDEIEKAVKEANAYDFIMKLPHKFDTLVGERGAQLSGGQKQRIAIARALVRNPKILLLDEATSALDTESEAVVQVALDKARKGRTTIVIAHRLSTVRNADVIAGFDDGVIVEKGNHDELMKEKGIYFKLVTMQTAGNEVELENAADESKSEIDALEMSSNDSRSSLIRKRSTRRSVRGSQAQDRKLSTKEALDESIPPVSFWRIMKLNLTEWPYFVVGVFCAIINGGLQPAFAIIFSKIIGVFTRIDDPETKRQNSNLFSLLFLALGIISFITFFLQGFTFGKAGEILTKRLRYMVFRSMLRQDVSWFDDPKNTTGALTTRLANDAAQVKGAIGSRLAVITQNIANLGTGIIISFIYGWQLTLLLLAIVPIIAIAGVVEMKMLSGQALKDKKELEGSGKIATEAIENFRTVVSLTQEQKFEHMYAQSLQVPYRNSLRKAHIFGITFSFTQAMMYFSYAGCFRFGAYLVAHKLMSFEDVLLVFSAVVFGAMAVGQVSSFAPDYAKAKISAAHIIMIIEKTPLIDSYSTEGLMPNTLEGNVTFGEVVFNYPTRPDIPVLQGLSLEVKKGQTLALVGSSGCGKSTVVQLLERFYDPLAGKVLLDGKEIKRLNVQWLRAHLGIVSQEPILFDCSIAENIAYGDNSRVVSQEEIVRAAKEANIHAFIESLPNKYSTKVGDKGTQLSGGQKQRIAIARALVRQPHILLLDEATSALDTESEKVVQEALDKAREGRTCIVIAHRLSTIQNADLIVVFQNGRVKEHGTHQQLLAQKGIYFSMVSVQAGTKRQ

In data set [2] the test system is K562. As to the kind of experiment: Growth inhibition in doxorubicin-resistant human K562 cells overexpressing Pgp at 1 uM after 72 hrs by MTT assay. It counts as functional. Particulars: K562, 72 h, read-out: GI. In general terms: Tetrazolium dyes change colour on reduction, which living cells bring about.
For data set [3], the system named is K562. As to the kind of experiment: Growth inhibition in human K562 cells at 1 uM after 72 hrs by MTT assay. Type of data set: functional. The settings on record: K562, 72 h, read-out: GI.
Data set [4] deals with K562. As to the kind of experiment: Growth inhibition in doxorubicin-resistant human K562 cells overexpressing Pgp at 3 uM after 72 hrs by MTT assay. Type of data set: functional. The settings on record: K562, 72 h, read-out: GI.
In data set [5] the target is T1, ATP-dependent translocase ABCB1. Nature of the data set: Inhibition of P-glycoprotein-mediated multidrug resistance in human doxorubicin-resistant K562 cells assessed as drug level causing 50% increase in nuclear concentration of pirarubicin by spectrofluorimetry. The settings on record: read-out: INH. It counts as cell-based. The essentials: as §1
Data set [6] deals with K562. As to the kind of experiment: Growth inhibition in human K562 cells at 3 uM after 72 hrs by MTT assay. It counts as functional. The settings on record: K562, 72 h, read-out: GI.
Data set [7] deals with T1, ATP-dependent translocase ABCB1. Nature of the data set: Inhibition of P-glycoprotein-mediated multidrug resistance in human doxorubicin-resistant K562 cells assessed as drug level causing 20% increase in nuclear concentration of pirarubicin by spectrofluorimetry. It counts as cell-based. An outline of the steps: as §1

Turning to `COc1cc(/C=C/C(=O)OCCCN(C)CCCOC(=O)C(c2ccccc2)c2ccccc2)cc(OC)c1OC`, the “fold change (FC)” value in data set [1] is recorded as 0.77. Also, the inhibition of growth at 1 µM in data set [2] and in data set [3] was at most 10% throughout. Besides, the inhibition of growth at 3 µM in data set [4] and in data set [6] was at most 10% each time. Moreover, in data set [5], the IC50 is 260 nM.
Take `COc1ccc(/C=C/C(=O)OCCCN(C)CCCOC(=O)c2c3ccccc3cc3ccccc23)cc1OC`: the “fold change (FC)” value in data set [1] is recorded as 0.57. The IC50 in data set [5] came to 190 nM.
Consider `COc1ccc(/C=C/C(=O)OCCCN(C)CCCOC(=O)c2cc(OC)c(OC)c(OC)c2)cc1OC`, for which, in data set [1], the “fold change (FC)” value was 0.34. Moreover, the INH in data set [7] amounted to 0.7 µM.
`COc1ccc(C(C#N)(CCCNCc2c3ccccc3cc3ccccc23)C(C)C)cc1OC` (centres undefined): the “fold change (FC)” value in data set [1] turned out to be 0.7. Also, the IC50 in data set [5] came to 50 nM.
In the case of `COc1cc(/C=C/C(=O)OCCCN(C)CCCOC(=O)/C=C/c2ccc(-c3ccccc3)cc2)cc(OC)c1OC`, the “fold change (FC)” value in data set [1] is on record as 0.85. For the same compound, the inhibition of growth at 1 µM in data set [2] and in data set [3] was at most 10% each time. For the same compound, the inhibition of growth at 3 µM in data set [4] and in data set [6] was at most 10% in each case. In addition, the IC50 in data set [5] is 240 nM.
Take `COc1cc(/C=C/C(=O)OCCCCCN(C)CCCCCOC(=O)C=C(c2ccccc2)c2ccccc2)cc(OC)c1OC`: the “fold change (FC)” value in data set [1] is on record as 0.28. Further, in data set [7], the INH amounted to 0.5 µM.
On to `COc1cc(/C=C/C(=O)OCCCNCCCOC(=O)/C=C/c2c3ccccc3cc3ccccc23)cc(OC)c1OC`, for which the “fold change (FC)” value in data set [1] stood at 0.92. Also, the IC50 in data set [5] was 800 nM.
On the same counts, the results for `COc1ccc(/C=C/C(=O)OCCCCCN(C)CCCCCOC(=O)c2cc(OC)c(OC)c(OC)c2)cc1OC` are 0.7 and 640 nM.
As to `COc1ccc(/C=C/C(=O)OCCCCCN(C)CCCCCOC(=O)c2c3ccccc3cc3ccccc23)cc1OC`, the “fold change (FC)” value in data set [1] came out at 1. Moreover, the inhibition of growth at 1 µM in data set [2] and in data set [3] was at most 10% in each case. Besides, the inhibition of growth at 3 µM in data set [4] and in data set [6] was at most 10% in each case. Further, the IC50 in data set [5] came to 170 nM.
With `COc1cc(/C=C/C(=O)OCCCCCN(C)CCCCCOC(=O)/C=C/c2ccc(-c3ccccc3)cc2)cc(OC)c1OC`, the “fold change (FC)” value in data set [1] is given as 0.4. In addition, the INH in data set [7] was 0.36 µM.
Regarding `COc1ccc(/C=C/C(=O)OCCCN(C)CCCOC(=O)c2c3ccccc3c(Cl)c3ccccc23)cc1OC`, the “fold change (FC)” value in data set [1] turned out to be 0.98. For the same compound, the IC50 in data set [5] turned out to be 410 nM.
For `COc1cc2c(cc1OC)CN(CCC(=O)OCCCN(C)CCCOC(=O)/C=C/c1cc(OC)c(OC)c(OC)c1)CC2`, in that order: 0.63 and 3700 nM.
Consider `COc1ccc(C(C(=O)OCCCCCN(C)CCCCCOC(=O)/C=C/c2cc(OC)c(OC)c(OC)c2)c2ccc(OC)cc2)cc1`, for which the “fold change (FC)” value in data set [1] stood at 0.5. Besides, the IC50 in data set [5] was 400 nM.
For `COc1ccc(CCN(C)CCCC(C#N)(c2ccc(OC)c(OC)c2)C(C)C)cc1OC` (centres undefined) [VERAPAMIL], the inhibition of growth at 1 µM in data set [2] and in data set [3] was at most 10% in each case. For the same compound, the inhibition of growth at 3 µM in data set [4] and in data set [6] was at most 10% throughout.
With `COc1ccc(C(C(=O)OCCCN(C)CCCOC(=O)/C=C/c2cc(OC)c(OC)c(OC)c2)c2ccc(OC)cc2)cc1`, in data set [1], the “fold change (FC)” value is on record as 0.79. The inhibition of growth at 1 µM in data set [2] and in data set [3] was at most 10% each time. Besides, the inhibition of growth at 3 µM in data set [4] and in data set [6] was at most 10% each time. Moreover, in data set [5], the IC50 was 80 nM.
As for `COc1cc(/C=C/C(=O)OCCCN(C)CCCOC(=O)/C=C/c2c3ccccc3cc3ccccc23)cc(OC)c1OC`, in data set [1], the “fold change (FC)” value came out at 0.93. Also, the IC50 in data set [5] is 250 nM.
For `COc1ccc(/C=C/C(=O)OCCCN(C)CCCOC(=O)/C=C/c2cc(OC)c(OC)c(OC)c2)cc1OC`, the “fold change (FC)” value in data set [1] came out at 0.5. The INH in data set [7] is 1.4 µM.
Turning to `COc1cc(/C=C/C(=O)OCCCN(C)CCCOC(=O)c2ccc(-c3ccccc3)cc2)cc(OC)c1OC`, the “fold change (FC)” value in data set [1] amounted to 0.77. Besides, the IC50 in data set [5] came out at 220 nM.
With `COc1cc(/C=C/C(=O)OCCCN(C)CCCOC(=O)CCN2C(=O)C3C4c5ccccc5C(c5ccccc54)C3C2=O)cc(OC)c1OC` (centres undefined), in data set [1], the “fold change (FC)” value is listed as 0.63. For the same compound, the IC50 in data set [5] turned out to be 390 nM.
Consider `COc1cc(/C=C/C(=O)OCCCN(C)CCCOC(=O)C=C(c2ccccc2)c2ccccc2)cc(OC)c1OC`, for which, in data set [1], the “fold change (FC)” value came to 0.66. The results for the inhibition of growth at 1 µM in data set [2] and in data set [3] were at most 10% and 20%, respectively. The inhibition of growth at 3 µM in data set [4] and in data set [6] was 20% each time. For the same compound, in data set [5], the IC50 was 160 nM.
Turning to `COc1cc(/C=C/C(=O)OCCCN(C)CCCOC(=O)CN2C(=O)C3C4c5ccccc5C(c5ccccc54)C3C2=O)cc(OC)c1OC` (centres undefined), the “fold change (FC)” value in data set [1] is 0.73. For the same compound, the IC50 in data set [5] was determined as 230 nM.

The values are drawn from ChEMBL document CHEMBL1154908, “Structure-activity relationships studies in a series of N,N-bis(alkanol)amine aryl esters as P-glycoprotein (Pgp) dependent multidrug resistance (MDR) inhibitors” (J Med Chem, 2010).
